Measured values taken from ChEMBL document CHEMBL1806386, “Antiproliferative activity of aroylacrylic acids. Structure-activity study based on molecular interaction fields” (Eur J Med Chem, 2011).

Columns and labels:
HeLa [1] = test: Antiproliferative activity against human HeLa cells assessed as inhibition of cell survival after 72 hrs by MTT method; type: functional, cell-based
Method in brief: (§1)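 HeLa (2000 cells/well) or LS174 (5000 cells/well) seeded in RPMI-1640 with 10% FBS, 3 mmol/L L-glutamine, 25 mM Hepes, pH 7.2; five concentrations added after 20 h from 10 mM DMSO stocks, each in triplicate. MTT 72 h after dosing, 4 h at 37 °C, SDS solubilization, A570 next day. Blank-subtracted survival vs control; IC50 is the mean of three experiments.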

K562 = test: Antiproliferative activity against human K562 cells assessed as inhibition of cell survival after 72 hrs by MTT method; type: functional, cell-based; details: K562, 72 h
Method in brief: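 K562 grown in suspension at 3000 cells/well in RPMI-1640 with 10% FBS, 3 mmol/L L-glutamine, 25 mM Hepes, pH 7.2. Five concentrations added 2 h after seeding from 10 mM DMSO stocks, in triplicate. MTT read 72 h later, SDS solubilization, A570. IC50 taken from blank-subtracted survival relative to control, mean of three experiments.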

[2] = Antiproliferative activity against human LS 174T cells assessed as inhibition of cell survival after 72 hrs by MTT method; type: functional, cell-based; details: LS174T; method in brief: as §1
HeLa [3] = test: Cell cycle arrest in human HeLa cells assessed as accumulation at S phase at 2 times IC50 after 24 hrs using propidium iodide staining by flow cytometry (reference value: 24.47%); type: functional
Method in brief: (§2)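 HeLa cells, 5×10⁵ per aliquot, treated at two times the 72 h IC50 for 24, 48 or 72 h alongside untreated controls. Fixed in 70% ethanol on ice for one week, given RNase A at 37 °C for 30 min, then PI for at least 30 min. Flow cytometry with 488 nm excitation, FL2 at 585/42 nm, doublets excluded, 20,000 events per sample.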

HeLa [4] = test: Cell cycle arrest in human HeLa cells assessed as accumulation at sub-G1 phase at 2 times IC50 after 48 hrs using propidium iodide staining by flow cytometry (reference value: 6.87%); type: functional; method in brief: as §2
HeLa [5] = test: Cell cycle arrest in human HeLa cells assessed as accumulation at sub-G1 phase at 2 times IC50 after 72 hrs using propidium iodide staining by flow cytometry (reference value: 9.85%); type: functional; method in brief: as §2
HeLa [6] = test: Cell cycle arrest in human HeLa cells assessed as accumulation at S phase at 2 times IC50 after 48 hrs using propidium iodide staining by flow cytometry (reference value: 20.14%); type: functional; method in brief: as §2
HeLa [7] = test: Cell cycle arrest in human HeLa cells assessed as accumulation at sub-G1 phase at 2 times IC50 after 24 hrs using propidium iodide staining by flow cytometry (reference value: 3.34%); type: functional; method in brief: as §2
HeLa [8] = test: Cell cycle arrest in human HeLa cells assessed as accumulation at G1 phase at 2 times IC50 after 24 hrs using propidium iodide staining by flow cytometry (reference value: 46.78%); type: functional; method in brief: as §2
HeLa [9] = test: Cell cycle arrest in human HeLa cells assessed as accumulation at G1 phase at 2 times IC50 after 48 hrs using propidium iodide staining by flow cytometry (reference value: 51.32%); type: functional; method in brief: as §2
HeLa [10] = test: Cell cycle arrest in human HeLa cells assessed as accumulation at G2/M phase at 2 times IC50 after 24 hrs using propidium iodide staining by flow cytometry (reference value: 25.97%); type: functional; method in brief: as §2
HeLa [11] = test: Cell cycle arrest in human HeLa cells assessed as accumulation at S phase at 2 times IC50 after 72 hrs using propidium iodide staining by flow cytometry (reference value: 22.53%); type: functional; method in brief: as §2
HeLa [12] = test: Cell cycle arrest in human HeLa cells assessed as accumulation at G2/M phase cell at 2 times IC50 after 72 hrs using propidium iodide staining by flow cytometry (reference value: 17.57%); type: functional; method in brief: as §2
HeLa [13] = test: Cell cycle arrest in human HeLa cells assessed as accumulation at G2/M phase cell at 2 times IC50 at 2 times IC50 after 48 hrs using propidium iodide staining by flow cytometry (reference value: 22.05%); type: functional; method in brief: as §2
HeLa [14] = test: Cell cycle arrest in human HeLa cells assessed as accumulation at G1 phase at 2 times IC50 after 72 hrs using propidium iodide staining by flow cytometry (reference value: 49.90%); type: functional; method in brief: as §2

Row | SMILES | IC50 (HeLa [1]) | IC50 (K562) | IC50 [2] | also measured
1 | O=C(O)/C=C/C(=O)c1ccccc1 | 30.6 µM | 30.2 µM | 45.5 µM | –
2 | CCc1ccc(C(=O)/C=C/C(=O)O)cc1 | 27.8 µM | 5.53 µM | 21 µM | –
3 | CC(C)c1ccc(C(=O)/C=C/C(=O)O)cc1 | 4.9 µM | 5.56 µM | 25.7 µM | –
4 | CCCCc1ccc(C(=O)/C=C/C(=O)O)cc1 | 4.78 µM | 4.95 µM | 6.74 µM | –
5 | CC(C)(C)c1ccc(C(=O)/C=C/C(=O)O)cc1 | 5.1 µM | 4.33 µM | 8.74 µM | –
6 | CCCCCCCCCCCCc1ccc(C(=O)/C=C/C(=O)O)cc1 | 5.82 µM | 4.01 µM | 7.85 µM | –
7 | Cc1ccc(C(=O)/C=C/C(=O)O)c(C)c1 | 6.06 µM | 5.35 µM | 7.08 µM | –
8 | Cc1ccc(C)c(C(=O)/C=C/C(=O)O)c1 | 7.86 µM | 5.9 µM | 22 µM | –
9 | Cc1ccc(C(=O)/C=C/C(=O)O)cc1C | 7.28 µM | 5.62 µM | 12.1 µM | –
10 | O=C(O)/C=C/C(=O)c1ccc2c(c1)CCCC2 | 7.01 µM | 5.6 µM | 17.6 µM | –
11 | CCc1ccc(C(C)C)cc1C(=O)/C=C/C(=O)O | 4.89 µM | 1.36 µM | 5.94 µM | –
12 | CC(C)c1ccc(C(=O)/C=C/C(=O)O)c(C(C)C)c1 | 4.06 µM | 4.68 µM | 5.36 µM | –
13 | CC(C)c1ccc(C(C)C)c(C(=O)/C=C/C(=O)O)c1 | 4.75 µM | 3.28 µM | 6.23 µM | –
14 | CCc1cc(CC)c(C(=O)/C=C/C(=O)O)c(CC)c1 | 6.53 µM | 4.01 µM | 7.28 µM | –
15 | CC(C)c1cc(C(C)C)c(C(=O)/C=C/C(=O)O)c(C(C)C)c1 | 6.1 µM | 4.67 µM | 8.28 µM | –
16 | CCc1c(C(=O)/C=C/C(=O)O)cc(C(C)C)cc1C(C)C | 7.61 µM | 5.1 µM | 12.3 µM | –
17 | Cc1cc(C2CCCCC2)c(C)cc1C(=O)/C=C/C(=O)O | 2.38 µM | 4.24 µM | 6.64 µM | –
18 | O=C(O)/C=C/C(=O)c1cc(C2CCCCC2)ccc1C1CCCCC1 | 1.26 µM | 3.32 µM | 4.28 µM | Activity (HeLa [3]): 32.67%; Activity (HeLa [4]): 15.79%; Activity (HeLa [5]): 21.71%; Activity (HeLa [6]): 31.66%; Activity (HeLa [7]): 12.64%; Activity (HeLa [8]): 39.98%; Activity (HeLa [9]): 36.94%; Activity (HeLa [10]): 15.36%; Activity (HeLa [11]): 24.2%; Activity (HeLa [12]): 16.57%; Activity (HeLa [13]): 16.73%; Activity (HeLa [14]): 38.3%
19 | Cc1ccc(C(=O)/C=C/C(=O)O)c(Cl)c1 | 7.6 µM | 14.6 µM | 27.7 µM | –
20 | O=C(O)/C=C/C(=O)c1ccc(F)cc1 | 28.4 µM | 16.9 µM | 33.8 µM | –
21 | O=C(O)/C=C/C(=O)c1ccc(Cl)cc1 | 25.4 µM | 21.7 µM | 28.7 µM | –
22 | O=C(O)/C=C/C(=O)c1ccc(Br)cc1 | 18.7 µM | 11.2 µM | 27.1 µM | –
23 | O=C(O)/C=C/C(=O)c1ccc(Cl)cc1Cl | 62.9 µM | 58.5 µM | > 100 µM | –
24 | COc1ccc(C(=O)/C=C/C(=O)O)cc1 | 27.4 µM | 12.3 µM | 34.7 µM | –
25 | COc1ccc(C(=O)/C=C/C(=O)O)c(OC)c1OC | 96.2 µM | > 100 µM | > 100 µM | –
26 | Cc1ccc(C(=O)/C=C/C(=O)O)cc1 | 7.62 µM | 9.17 µM | 28.4 µM | –
27 | O=C(O)/C=C/C(=O)c1ccc(Cl)c(Cl)c1 | 28.3 µM | 23.2 µM | 32.3 µM | –
